Data: BindingDB's records for doi:10.1016/j.bmcl.2006.08.108 (Merck Sharp and Dohme Research Laboratories, 2006)

Biological target: 5-hydroxytryptamine receptor 2A (Homo sapiens, UniProt P28223)
Assay: Displacement of [3H]ketanserin from human 5HT2A receptor expressed in CHOK1 cells
How it was run: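 Membranes from confluent CHO K1 cells expressing human 5-HT2A were incubated with [3H]ketanserin (76 Ci/mmol) for 15 min at 37 °C with shaking at 180 rpm. Buffer was 50 mM Tris pH 7.7, 0.1% ascorbate, pargyline, MgSO4 and 0.5 mM EDTA. Bound and free ligand were separated by GF/B filtration and the filters counted. Mianserin defined non-specific binding. Five-point log titrations were fitted with a four-parameter curve to give IC50 and Ki.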

5-hydroxytryptamine receptor 2A, sequence (P28223 whole entry): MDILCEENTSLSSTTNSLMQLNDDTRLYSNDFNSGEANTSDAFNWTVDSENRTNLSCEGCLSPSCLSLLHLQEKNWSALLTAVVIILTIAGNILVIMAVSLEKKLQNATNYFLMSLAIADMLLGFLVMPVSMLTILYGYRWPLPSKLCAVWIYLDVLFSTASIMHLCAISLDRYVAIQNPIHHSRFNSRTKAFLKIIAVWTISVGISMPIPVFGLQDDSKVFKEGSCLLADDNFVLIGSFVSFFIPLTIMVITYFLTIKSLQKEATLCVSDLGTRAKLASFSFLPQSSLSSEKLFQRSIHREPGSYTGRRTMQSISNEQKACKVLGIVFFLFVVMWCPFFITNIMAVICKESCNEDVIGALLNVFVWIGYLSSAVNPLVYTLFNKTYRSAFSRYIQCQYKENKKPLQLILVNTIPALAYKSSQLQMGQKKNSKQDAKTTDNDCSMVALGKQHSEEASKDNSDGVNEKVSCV

| IC50 [nM] | Structure (SMILES) |
| --- | --- |
| > 1000 | Cc1ccc(C2=NCCN=C(N3CCOCC3)C2)cc1 [5-morpholino-7-p-tolyl-2,3-dihydro-1H-1,4-diazepine] |
| 11 | Cc1ccc(C2=NCCN=C(NC(C)(C)C)C2)cc1 [N-tert-butyl-7-p-tolyl-2,3-dihydro-1H-1,4-diazepin-5-amine] |
| 11 | CC(C)(C)NC1=NCCN=C(c2ccc(F)cc2F)C1 [N-tert-butyl-7-(2,4-difluorophenyl)-2,3-dihydro-1H-1,4-diazepin-5-amine] |
| > 1000 | CCN(CC)C1=NCCN=C(c2ccccc2F)C1 [N,N-diethyl-7-(2-fluorophenyl)-2,3-dihydro-1H-1,4-diazepin-5-amine] |
| > 1000 | CCN(CC)C1=NCCN=C(c2ccc(C)cc2)C1 [N,N-diethyl-7-p-tolyl-2,3-dihydro-1H-1,4-diazepin-5-amine] |
| > 1000 | Cc1ccc(C2=NCCN=C(N3CCNCC3)C2)cc1 [5-(piperazin-1-yl)-7-p-tolyl-2,3-dihydro-1H-1,4-diazepine] |
